Assay results from ChEMBL document CHEMBL4842325, “Lanosterol 14α-demethylase (CYP51)/histone deacetylase (HDAC) dual inhibitors for treatment of Candida tropicalis and Cryptococcus neoformans infections” (Eur J Med Chem, 2021).
pIC50: −log10 of the molar value. In brackets after ≈: the same amount, converted by molar mass. Activity calls are given as the source filed them. The rule behind the calls is not given here.

How the values were obtained:
Cryptococcus neoformans [1] = experiment: Downregulation of CLR61 mRNA expression in Cryptococcus neoformans H99 at 2 ug/ml measured after 24 hrs by qRT-PCR analysis; type: functional; conditions: dose 2.0 µg/ml
Method in brief: (§1)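 Exponentially growing C. neoformans H99 inoculated into 50 mL YPD with compound and incubated 35 °C for 24 h. Cells ground in liquid nitrogen before total RNA isolation, then reverse transcription and real-time RT-qPCR. Means ± SD of three independent assays.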

Cryptococcus neoformans [2] = experiment: Downregulation of HDA1 mRNA expression in Cryptococcus neoformans H99 at 2 ug/ml measured after 24 hrs by qRT-PCR analysis; type: functional; conditions: dose 2.0 µg/ml; method in brief: as §1
Cryptococcus neoformans [3] = experiment: Inhibition of CYP51 in Cryptococcus neoformans H99 assessed as ergosterol level at 4 ug/ml by GC-MS analysis (reference value: 60.18%); parameters: scale not given: the % may be the effect or the level left; conditions: dose 4.0 µg/ml
Candida tropicalis [4] = experiment: Antifungal activity against fluconazole-resistant Candida tropicalis 5008 assessed as inhibition of cell proliferation at 32 ug/ml measured for 48 hrs by time growth curve assay; type: functional, organism-based; conditions: dose 32.0 µg/ml
Method in brief: (§2)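 Exponential-phase cells from YEPD resuspended in 3 mL fresh RPMI 1640 at 1 × 10⁵ cells/mL (C. tropicalis 5008) or 1 × 10⁶ cells/mL (C. neoformans H99). Compound at several concentrations; cultures shaken at 240 rpm, 30 °C. Growth read as OD₆₃₀ at 0, 6, 12, 24, 36 and 48 h. Done in triplicate.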

Cryptococcus neoformans [5] = experiment: Inhibition of CYP51 in Cryptococcus neoformans H99 assessed as lanosterol level at 4 ug/ml by GC-MS analysis; parameters: scale not given: the % may be the effect or the level left; conditions: dose 4.0 µg/ml
Cryptococcus neoformans [6] = experiment: Inhibition of biofilm formation in Cryptococcus neoformans H99 at 64 ug/ml incubated for 24 hrs by XTT reduction assay; type: functional
Method in brief: (§3)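 C. tropicalis 5008 or C. neoformans H99 from exponential YEPD culture diluted in RPMI 1640 to 1 × 10⁶ CFU/mL. Adhesion at 37 °C for 1.5 h. Results given as percent inhibition versus untreated wells. Three independent experiments, mean ± SD, t-test.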

Cryptococcus neoformans [7] = experiment: Downregulation of CLR62 mRNA expression in Cryptococcus neoformans H99 at 2 ug/ml measured after 24 hrs by qRT-PCR analysis; type: functional; conditions: dose 2.0 µg/ml; method in brief: as §1
HUVEC = experiment: Cytotoxicity against human HUVEC assessed as reduction in cell viability; type: cell-based
Cryptococcus neoformans [8] = experiment: Downregulation of CAP64 gene expression in Cryptococcus neoformans H99 at 2 ug/ml measured after 24 hrs by qRT-PCR analysis; type: functional; conditions: dose 2.0 µg/ml; method in brief: as §1
Candida tropicalis [9] = experiment: Inhibition of CYP51 in Candida tropicalis 5008 assessed as ergosterol level at 4 ug/ml by GC-MS analysis (reference value: 84.91%); parameters: scale not given: the % may be the effect or the level left; conditions: dose 4.0 µg/ml
Cryptococcus neoformans [10] = experiment: Downregulation of RPD3 mRNA expression in Cryptococcus neoformans H99 at 2 ug/ml measured after 24 hrs by qRT-PCR analysis; type: functional; conditions: dose 2.0 µg/ml; method in brief: as §1
Cryptococcus neoformans [11] = experiment: Downregulation of HOS2 mRNA expression in Cryptococcus neoformans H99 at 2 ug/ml measured after 24 hrs by qRT-PCR analysis; type: functional; conditions: dose 2.0 µg/ml; method in brief: as §1
Candida tropicalis [12] = experiment: microbe, parasite or virus in culture; type: functional; conditions: 3890, time 48 hrs
Candida tropicalis [13] = experiment: Inhibition of CYP51 in Candida tropicalis 5008 assessed as obtusifoliol level at 4 ug/ml by GC-MS analysis; parameters: scale not given: the % may be the effect or the level left; conditions: dose 4.0 µg/ml
[14] = Inhibition of HDAC in Cryptococcus neoformans H99 using Boc-Lys(Ac)-AMC as substrate preincubated with protoplast for 12 hrs followed by incubation with substrate for 6 hrs by fluorimetric assay
Candida albicans [15] = experiment: microbe, parasite or virus in culture; type: functional; conditions: 4108
Candida albicans [16] = experiment: microbe, parasite or virus in culture; type: functional; conditions: 0304103
Candida tropicalis [17] = experiment: Downregulation of CDR1 mRNA expression in Candida tropicalis 5008 at 4 ug/ml measured after 24 hrs by qRT-PCR analysis; type: functional; conditions: dose 4.0 µg/ml
Method in brief: (§4)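 Exponential-phase C. tropicalis 5008 inoculated into 10 mL YPD with compound at several concentrations, DMSO as blank control. Incubated 35 °C for 24 h. Total RNA isolated on columns and reverse-transcribed. Real-time RT-PCR with ACT1 as internal control. Mean of 3 independent assays ± SD.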

Cryptococcus neoformans [18] = experiment: Downregulation of CAP60 gene expression in Cryptococcus neoformans H99 at 2 ug/ml measured after 24 hrs by qRT-PCR analysis; type: functional; conditions: dose 2.0 µg/ml; method in brief: as §1
Candida tropicalis [19] = experiment: Downregulation of ERG11 mRNA expression in Candida tropicalis 5008 at 4 ug/ml measured after 24 hrs by qRT-PCR analysis; type: functional; conditions: dose 4.0 µg/ml; method in brief: as §4
Cryptococcus neoformans [20] = experiment: Downregulation of HOS3 mRNA expression in Cryptococcus neoformans H99 at 2 ug/ml measured after 24 hrs by qRT-PCR analysis; type: functional; conditions: dose 2.0 µg/ml; method in brief: as §1
Candida albicans [21] = experiment: Antifungal activity against fluconazole-sensitive Candida albicans SC5314 assessed as inhibition of fungal growth; type: functional
Candida tropicalis [22] = experiment: Inhibition of biofilm formation in Candida tropicalis 5008 at 64 ug/ml incubated for 24 hrs by XTT reduction assay; type: functional; method in brief: as §3
Candida albicans [23] = experiment: microbe, parasite or virus in culture; type: functional; conditions: 7781
Cryptococcus neoformans [24] = experiment: Antifungal activity against Cryptococcus neoformans H99 infected in ICR mouse model assessed as reduction in fungal burden in brain at 20 mg/kg, po administered once a day for 5 days; type: functional, organism-based; conditions: time 5.0 day
Method in brief: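 Immunosuppression by intraperitoneal cyclophosphamide 24 h before infection. Infected on day 0 by intravenous 2 × 10⁵ CFU C. neoformans H99. Oral treatment once daily for 5 consecutive days, starting 24 h post infection; saline group as blank. Brains taken on day 6 and homogenized, dilutions plated on SDA at 35 °C for 48 h. Colonies counted for burden; groups compared by ANOVA.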

Candida tropicalis [25] = experiment: Inhibition of CYP51 in Candida tropicalis 5008 assessed as unknown sterol level at 4 ug/ml by GC-MS analysis (reference value: 6.48%); parameters: scale not given: the % may be the effect or the level left; conditions: dose 4.0 µg/ml
Cryptococcus neoformans [26] = experiment: Antifungal activity against fluconazole-sensitive Cryptococcus neoformans H99 assessed as inhibition of cell proliferation at 2 to 8 ug/ml measured for 48 hrs by time growth curve assay; type: functional, organism-based; conditions: dose 2-8 µg/ml; method in brief: as §2
Cryptococcus neoformans [27] = experiment: Downregulation of HOS1 mRNA expression in Cryptococcus neoformans H99 at 2 ug/ml measured after 24 hrs by qRT-PCR analysis; type: functional; conditions: dose 2.0 µg/ml; method in brief: as §1
Cryptococcus neoformans [28] = experiment: Downregulation of CAP59 gene expression in Cryptococcus neoformans H99 at 2 ug/ml measured after 24 hrs by qRT-PCR analysis; type: functional; conditions: dose 2.0 µg/ml
Method in brief: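 Exponential-phase C. neoformans H99 inoculated into 50 mL YPD with compound. Incubated 35 °C for 24 h, then cultures ground in liquid nitrogen for RNA isolation. Transcript levels of capsule-associated genes quantified by RT-qPCR. Three independent experiments, mean ± SD, t-test.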

Cryptococcus neoformans [29] = experiment: Inhibition of CYP51 in Cryptococcus neoformans H99 assessed as eburicol level at 4 ug/ml by GC-MS analysis (reference value: 39.82%); parameters: scale not given: the % may be the effect or the level left; conditions: dose 4.0 µg/ml
Candida albicans [30] = experiment: Antifungal activity against fluconazole-sensitive Candida albicans 9770 assessed as inhibition of fungal growth; type: functional

O=C(CCCCCCCOc1ccc(CN2CCN(CC(O)(Cn3cncn3)c3ccc(F)cc3F)CC2)cc1)NO (stereo unspecified)
inhibition (Cryptococcus neoformans [1]): Active | inhibition (Cryptococcus neoformans [2]): Active | Activity (Cryptococcus neoformans [3]): 19.1% | Activity (Candida tropicalis [4]): Active | Activity (Cryptococcus neoformans [5]): 9.59% | inhibition at 64 µg/mL (Cryptococcus neoformans [6]): 70% | inhibition (Cryptococcus neoformans [7]): Active | IC50 (HUVEC): 5.9 µg/mL (≈ 10.1 µM) | inhibition (Cryptococcus neoformans [8]): inactive | Activity (Candida tropicalis [9]): 1.51% | inhibition (Cryptococcus neoformans [10]): Active | inhibition (Cryptococcus neoformans [11]): Active | MIC80 (Candida tropicalis [12]): 0.5 µg/mL (≈ 0.852 µM) | Activity (Candida tropicalis [13]): 16% | pIC50 [14]: 4.90 | MIC80 (Candida albicans [15]): 8 µg/mL (≈ 13.6 µM) | MIC80 (Candida albicans [16]): 8 µg/mL (≈ 13.6 µM) | inhibition (Candida tropicalis [17]): Active | inhibition (Cryptococcus neoformans [18]): Active | inhibition (Candida tropicalis [19]): Active | inhibition (Cryptococcus neoformans [20]): Active | MIC80 (Candida albicans [21]): 8 µg/mL (≈ 13.6 µM) | inhibition at 64 µg/mL (Candida tropicalis [22]): 100% | MIC80 (Candida albicans [23]): 1 µg/mL (≈ 1.7 µM) | Activity (Cryptococcus neoformans [24]): Active | Activity (Candida tropicalis [25]): 1.31% | Activity (Cryptococcus neoformans [26]): Active | inhibition (Cryptococcus neoformans [27]): Active | inhibition (Cryptococcus neoformans [28]): inactive | Activity (Cryptococcus neoformans [29]): 71.3% | MIC80 (Candida albicans [30]): 16 µg/mL (≈ 27.3 µM)
